Screening results (PubChem)
Many of the other results were omitted from the sample, so hits are more common in it than they were.
D1 mod – D1 dopamine receptor (human) allosteric modulation | HEK293 D1, CRE-luciferase, dopamine EC30 potentiation; actives deviate in either direction | B-score at 10 µM | 5.9% of 58,000 active | AID 641;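 active means luminescence count or its row- and column-corrected plate score outside the 99.7% band of the plate's sample wells, on either side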
Target sequence (P21728 whole entry, looked up): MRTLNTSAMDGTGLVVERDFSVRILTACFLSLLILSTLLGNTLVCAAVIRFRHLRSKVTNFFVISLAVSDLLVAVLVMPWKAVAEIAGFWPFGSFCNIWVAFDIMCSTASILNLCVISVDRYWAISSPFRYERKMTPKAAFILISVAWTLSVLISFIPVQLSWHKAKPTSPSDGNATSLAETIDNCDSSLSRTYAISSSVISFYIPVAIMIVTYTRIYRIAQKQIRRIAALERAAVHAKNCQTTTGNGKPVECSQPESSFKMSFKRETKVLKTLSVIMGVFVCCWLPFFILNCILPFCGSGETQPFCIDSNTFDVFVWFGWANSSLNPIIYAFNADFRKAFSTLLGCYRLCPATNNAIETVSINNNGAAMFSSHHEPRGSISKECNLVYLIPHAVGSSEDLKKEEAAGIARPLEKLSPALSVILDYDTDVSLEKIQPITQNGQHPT
WNV protease inh – inhibitors of West Nile virus NS2B-NS3 protease; WNV NS2B-NS3 protease, fluorogenic substrate Ex360/Em465; active compounds read low; 0.18% of 65,000 active; z-score (test concentration not listed); P06935; in the data active means z-score below about -3
DAT uptake mod – changed human dopamine transporter uptake under cocaine IC80 | Q01959 | LLC-PK1 hDAT cells, [14C]-dopamine uptake with cocaine IC80; actives deviate in either direction | B-score at 10 µM | 1.3% of 110,000 active | AID 449768;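 active means Z score or B-score, a plate-position-corrected score, falls beyond the plate's 99.7% confidence bounds, in either direction; inactive means both scores lie inside the 99.7% bounds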;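 further: scored against the spread of the other compound wells on the same plate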
AP ELISA ortho – alternative pathway complement inhibition, orthogonal assay; Human serum alternative complement pathway, LPS-coated ELISA, C3 deposition; tested in compound mixtures; inhibition, % at 5 µM; 0.08% of 62,000 active;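 active means inhibition above 30% in each of the two pooled mixtures holding the compound, so the lower value exceeds 30%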;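 further: 0% = serum in Mg-EGTA without compound and 100% = EDTA serum blank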
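Test system: human serum complement alternative pathway, C3 deposition onto LPS / Medium: Mg2+-EGTA GVB++ buffer containing human serum at 1:15 dilution / Probe or stimulus: Plate-bound LPS / Times: 1 h at 37 °C / Signal: ELISA with HRP anti-human C3 antibody, TMB substrate, absorbance 450 nm / Measure: percent inhibition / Repeats: two pool placements per compound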
* marks the source's active call; other numbers are inactive results; nt = no result shown; ! = a repeat was not active.

SMILES | D1 mod | WNV protease inh | DAT uptake mod | AP ELISA ortho
O=C1[C@H]2[C@@H](C(=O)N1c1cc(Cl)cc(Cl)c1)[C@]1(C(=O)Nc3ccccc31)N1CCC[C@@H]21 | 0.279 | -0.86 | 3.75* | 16.3
CCn1c(SCC(=O)c2ccc3c(c2)Cc2ccccc2-3)nnc1-c1ccc(N)cc1 | nt | nt | 1.71* | nt
O=C(Nc1ccc(OC(F)F)c(Cl)c1)Nc1ccc2c(c1)OCO2 | 0.0736 | 0.45 | -7* | 7.5
O=C(NCC1CCCO1)C1CCN(C(=O)c2ccc(Br)cc2)CC1 (stereo unspecified) | -0.45 | -0.66 | 0.122 | 12.2
Cc1cc(SCC#N)n2nc(C)c(-c3ccc(Cl)cc3)c2n1 | nt | nt | 0.138 | nt
COc1ccc(-n2nc3c(c2NC(=O)c2cc4ccccc4oc2=O)CS(=O)(=O)C3)cc1 | 1.58 | -1.79 | nt | 10.2
Cc1cc2ccccc2c(=O)n1CC(=O)NCC(=O)N(C)C1CCCCC1 | nt | nt | 0.303 | nt
COc1ccc(-c2cc(C(=O)N3CCN(Cc4ccccc4)CC3)no2)cc1OC | 0.55 | 0.79 | 1.28 | -3.0
O=C(COc1ccc2ccccc2c1)Nc1cccc2cccnc12 | nt | nt | -7.56* | nt
COc1ccc(C2NC3=C(CCCC3)C(C#N)(C#N)C2(C#N)C#N)cc1 (stereo unspecified) | 0.137 | -0.51 | 0.0227 | -0.6
O=C(Nc1cccc(NC(=O)c2ccc(-c3cccc(Br)c3)o2)c1)c1ccco1 | -3.37* | -0.2 | 1.44 | 4.3
Cc1nc(SCC(=O)NCc2ccco2)c2c3c(sc2n1)CCCC3 | nt | 0.24 | 0.0343 | 8.6
COc1ccc(S(=O)(=O)Cc2ccc(C(=O)NCc3ccc(F)cc3)o2)cc1 | 0.00348 | -0.29 | nt | -4.1
CCOC(=O)N1CCC(=NNS(=O)(=O)c2cccc([N+](=O)[O-])c2)CC1 | nt | nt | -1.04 | nt
CCn1c(SCC(=O)N/N=C/c2ccc(OC)c(OC)c2)nc2ccccc21 | nt | nt | 4.19* | nt
COc1ccc(C[C@H]2CN3C(=NC[C@@H]3C)N2CCNC(=O)CCC2CCCCC2)cc1 | nt | nt | -0.0655 | nt
CCN1CCN(c2ccc(NC(=O)Cc3ccccc3)cc2)CC1 | -4.71* | 0.94 | 0.0288 | 12.5
COc1cccc(C(c2sc3nc(C)nn3c2O)N2CCN(c3ccccc3F)CC2)c1 (stereo unspecified) | -0.62 | 0.36 | 2.71* | -1.9
CCN(CC)c1nc(N)nc(N(c2ccccc2)c2ccccc2)n1 | nt | nt | -0.757 | nt
O=c1[nH]c(CN2CCC(c3nc4ccccc4s3)CC2)nc2sc3c(c12)CCC3 | 0.656 | -0.06 | nt | 3.7
N=c1c(S(=O)(=O)c2ccccc2)cc2c(=O)n3ccccc3nc2n1Cc1ccco1 | 2.89 | 1.13 | 1.11 | 9.2
O=C(Cn1ncc2c3ccccc3n(Cc3ccccc3)c2c1=O)N1CCN(c2ncccn2)CC1 | nt | nt | 1.76* | nt
O=C(NCC1CCCO1)C1CC(=O)N(C2CCCC2)C1 (stereo unspecified) | nt | nt | -0.144 | nt
Cc1cc2ccccc2c(=O)n1CC(=O)NCC(=O)N(C)Cc1ccccc1 | nt | -1.33 | -7.75* | -2.3
C=CCn1c(=N)n(CC(O)COc2ccccc2OC)c2ccccc21 (stereo unspecified) | -5.36* | -0.26 | -0.108 | 9.2
SMILES | D1 mod | WNV protease inh | DAT uptake mod | AP ELISA ortho
O=C1CC(N2CCN(C3CCc4ccccc4C3)CC2)C(=O)N1c1ccccc1 (stereo unspecified) | -0.387 | -0.38 | -1.83 | 6.8
CN1CCN(c2ccccc2NC(=O)c2ccc(OCc3ccccc3)cc2)CC1 | -4.63* | 0.52 | 2.58* | 5.0
O=C(CCC(=O)OCC(=O)c1ccc(Br)cc1)Nc1ccc(Br)c2cccnc12 | nt | nt | -0.00965 | nt
CC(C)(C)Nc1nc(NN)nc(NC(C)(C)C)n1 | nt | nt | 0.106 | nt
COc1cccc(NC(=O)NCCCN2CCN(c3ccc(F)cc3)CC2)c1 | -5.09* | 0.36 | 0.0286 | 12.1
Cc1c(NC(=O)/C(=C\c2ccccc2)NC(=O)c2ccccc2)c(=O)n(-c2ccccc2)n1C | nt | nt | -8.77* | nt
CC1CCC(C(=O)NC(C(=O)N2CCC(N3CCCCC3)CC2)C(C)C)CC1 (stereo unspecified) | 0.906 | 1.51 | -2.69* | 11.8
O=C(CN1c2cccc3cccc(c23)S1(=O)=O)NCc1ccc2c(c1)OCO2 | 5.28* | 0.72 | 0.0729 | -5.6
COc1ccc(NC(=O)NCCN2CCN(c3cccc(Cl)c3)CC2)cc1 | -0.685 | -0.37 | -0.218 | 15.9
FC(F)(F)c1ccc(C2[C@H]3CN(Cc4cccnc4)[C@H](c4ccccc4)C34CC2(c2ccccc2)C4)cc1 (stereo partly specified) | nt | nt | -0.154 | nt
C/C=C\C=C/C(=O)Nc1cccc(C2=NOC3(C2)C[C@H](C(N)=O)N(C(=O)Cc2ccc([N+](=O)[O-])cc2)C3)c1 (stereo partly specified) | nt | nt | -0.509 | nt
O=C1CC(c2ccco2)CC(O)=C1C=Nc1ccc(Br)cc1 (stereo unspecified) | nt | nt | 0.0678 | nt
COc1ccc(C2NC3=C(CCC3)C3(C#N)C4(N=C(N)C23C#N)OCCO4)cc1 (stereo unspecified) | -3.54* | 0.02 | -0.0478 | -3.7
C=CCn1c(NC)cc(=O)n(C)c1=O | 0.119 | 0.09 | -9.14* | 5.5
O=C(NNS(=O)(=O)c1ccc([N+](=O)[O-])cc1)c1cnn(-c2ccccc2)c1-n1cccc1 | nt | nt | -0.00891 | nt
Cc1c(C(=O)N2CCc3ccccc3C2)sc2nc(-c3ccccc3)cn12 | 0.393 | 0.93 | 2.29 | nt
c1ccc2c(c1)CCN(c1nc3cc4c(cc3s1)OCCO4)C2 | -6.09* | 0.36 | 0.869 | 10.7
O=C(O)/C=C/c1ccc(O)cc1 | nt | nt | -1.33 | nt
Cc1cccc(-n2ncc3c(NC(C)C)ncnc32)c1 | -3.57* | 1.23 | 1.12 | 9.6
CC(=O)NS(=O)(=O)c1cccnc1Nc1ccc(Cl)cc1 | nt | nt | 0.0775 | nt
Cc1ccc(-n2c(=O)cc(N3CC(C)OC(C)C3)[nH]c2=O)cc1 (stereo unspecified) | nt | nt | -0.719 | nt
CN1C(=O)NC(NC(=O)c2cccs2)(C(F)(F)F)C1=O (stereo unspecified) | -0.0153 | 0.24 | -0.48 | -7.3
COc1ccc(-c2coc3cc(OC)cc(O)c3c2=O)cc1 | nt | nt | -2.41* | nt
O=C(NC(CSSCC(NC(=O)c1ccccc1)C(=O)O)C(=O)O)c1ccccc1 (stereo unspecified) | nt | nt | -1.73 | nt
CCCCN(CC)Cc1ccc(CNC(=O)Nc2ccc(OCC)cc2)o1 | nt | nt | -4.12* | nt
SMILES | D1 mod | WNV protease inh | DAT uptake mod | AP ELISA ortho
CCn1c(CSc2nnc(-c3ccoc3C)n2C)nc2cc(S(=O)(=O)N(C)C)ccc21 | 0.533 | 1.54 | 0.052 | 12.3
Cc1ccc(NC(=O)C2CCN(S(=O)(=O)c3cccc4nonc34)CC2)nc1 | 0.159 | -4.84* | -0.118 | 24.0
CCN(C(=O)c1cnc(N2CCN(c3ncccn3)CC2)c2ccccc12)c1cccc(Cl)c1 | -1.38 | -1.18 | 2.21*! | -2.4
Cc1ccc(OCCCC(=O)Nc2ccc(Br)cc2)cc1 | nt | nt | 0.157 | nt
Cc1cccnc1Nc1nc(-c2ccc(O)c(O)c2)cs1 | nt | nt | 4.6* | nt
COc1ccc(CNC(=O)CSc2nnc(Cn3nnc4ccccc43)n2C)cc1 | nt | nt | -0.159 | nt
CCOC(=O)N1CCC(N2Cc3cccc(C(=O)Nc4ccc(OC)c(OC)c4)c3C2=O)CC1 | -2.16* | 0.04 | -0.178 | 6.4
CC(C)=CCOc1ccc([C@@H]2COc3c(ccc4c3C=CC(C)(C)O4)C2)c(O)c1 | nt | nt | -0.291 | nt
